3 compounds from ChEMBL document CHEMBL4406905, “The adduct formation between the thioguanine-polyamine ligands and DNA with the AP site under UVA irradiated and non-irradiated conditions” (Bioorg Med Chem, 2019) can be followed below.

Assay [1] can be described thus: Induction of DNA cleavage in 5'-FAM-DNA1(U)/DNA2(C) duplex DNA (unknown origin) assessed as increase in slower moving bands at 10 uM measured after 1 hr by fluorescence based PAGE analysis.
Assay [2] can be described thus: Binding affinity to A-T-C/T-A-G duplex DNA (unknown origin) assessed as change in melting temperature at 10 uM by UV-Vis spectrophotometric analysis (reference value: 52.0 +/- 0.1 degC).
Assay [3] in a line: Binding affinity to A-F-C/T-A-G duplex DNA (unknown origin) assessed as change in melting temperature at 10 uM by UV-Vis spectrophotometric analysis (reference value: 33.6 +/- 0.2 degC).
A short description of assay [4]: Induction of DNA cleavage in 5'-FAM-DNA1(U)/DNA2(A) duplex DNA (unknown origin) assessed as formation of beta elimination production DNA4 at 10 uM measured for 5 hrs by fluorescence based PAGE analysis. The procedure, abridged: (§1)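 DNA1(U)/DNA2(X) was annealed 5 min at 70 °C and treated with uracil-DNA glycosylase (0.2 unit/µl, pH 7.4, 37 °C, 15 min) to form the AP site. The 100 nM duplex was re-annealed in 10 mM HEPES-NaOH pH 7.0 with 100 mM NaCl, then incubated with 10 µM ligand at 37 °C for 5–300 min. Reactions were quenched with urea/EDTA loading buffer on ice. Products were run on 12% denaturing PAGE (8 M urea), imaged by 5'-FAM fluorescence, and band ratios (%) quantified.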

Assay [5] is described as follows: Induction of DNA cleavage in 5'-FAM-DNA1(U)/DNA2(A) duplex DNA (unknown origin) assessed as change in formation of DNA4 at 10 uM by fluorescence based PAGE analysis. Put shortly:
as §1

Assay [6] is described as follows: Binding affinity to A-F-C/T-T-G duplex DNA (unknown origin) assessed as change in melting temperature at 10 uM by UV-Vis spectrophotometric analysis (reference value: 33.0 +/- 0.4 degC).
Assay [7] is described as follows: Induction of DNA cleavage in 5'-FAM-DNA1(U)/DNA2(A) duplex DNA (unknown origin) assessed as formation of delta elimination production DNA7 at 10 uM measured for 5 hrs by fluorescence based PAGE analysis. Put shortly:
as §1

A short description of assay [8]: Induction of DNA cleavage in 5'-FAM-DNA1(U)/DNA2(A) duplex DNA (unknown origin) assessed as formation DNA8 at 10 uM measured for 5 hrs by fluorescence based PAGE analysis. Put shortly: as §1
A short description of assay [9]: Induction of DNA cleavage in 5'-FAM-DNA1(U)/DNA2(A) duplex DNA (unknown origin) assessed as formation of DNA8 at 10 uM by fluorescence based PAGE analysis. Put shortly:
as §1

A short description of assay [10]: Binding affinity to A-F-C/T-G-G duplex DNA (unknown origin) assessed as change in melting temperature at 10 uM by UV-Vis spectrophotometric analysis (reference value: 34.4 +/- 0.2 degC).
Assay [11] can be described thus: Binding affinity to C-G-A/G-C-T duplex DNA (unknown origin) assessed as change in melting temperature at 10 uM by UV-Vis spectrophotometric analysis (reference value: 55.2 +/- 0.1 degC).
Assay [12] in a line: Binding affinity to A-F-A/T-C-T duplex DNA (unknown origin) assessed as change in melting temperature at 10 uM by UV-Vis spectrophotometric analysis (reference value: 29.9 +/- 0.3 degC).
The nature of assay [13]: Binding affinity to A-G-A/T-C-T duplex DNA (unknown origin) assessed as change in melting temperature at 10 uM by UV-Vis spectrophotometric analysis (reference value: 50.3 +/- 0.1 degC).
Assay [14] is described as follows: Induction of DNA cleavage in 5'-FAM-DNA1(U)/DNA2(C) duplex DNA (unknown origin) assessed as formation of delta elimination production DNA7 at 10 uM measured for 5 hrs by fluorescence based PAGE analysis. The procedure, abridged: as §1
Assay [15] is described as follows: Photo-activated binding affinity to A-F-C/T-C-G duplex DNA (unknown origin) at 100 uM measured for 24 hrs by HPLC analysis. The procedure, abridged: (§2)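 Duplex at 10 µM (F = tetrahydrofuran AP analogue) with 100 µM ligand in 10 mM HEPES-NaOH pH 7.0, 5 mM DTT and 100 mM NaCl. Irradiated with UVA (4 W, 365 nm) at rt. Analysed by reversed-phase C18 HPLC at 50 °C with 254 nm detection, TEAA pH 7.0/MeCN gradient. Product peak identified by MALDI-TOF MS.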

The nature of assay [16]: Binding affinity to A-G-C/T-C-G duplex DNA (unknown origin) assessed as change in melting temperature at 10 uM by UV-Vis spectrophotometric analysis (reference value: 48.5 +/- 0.1 degC).
A short description of assay [17]: Induction of DNA cleavage in 5'-FAM-DNA1(U)/DNA2(C) duplex DNA (unknown origin) assessed as formation DNA8 at 10 uM measured for 5 hrs by fluorescence based PAGE analysis. The procedure, abridged:
as §1

Assay [18] in a line: Binding affinity to A-A-C/T-T-G duplex DNA (unknown origin) assessed as change in melting temperature at 10 uM by UV-Vis spectrophotometric analysis (reference value: 52.1 +/- 0.1 degC).
Assay [19] in a line: Binding affinity to C-F-A/G-C-T duplex DNA (unknown origin) assessed as change in melting temperature at 10 uM by UV-Vis spectrophotometric analysis (reference value: 32.0 +/- 0.4 degC).
Assay [20] can be described thus: Binding affinity to A-F-C/T-C-G duplex DNA (unknown origin) assessed as change in melting temperature at 10 uM by UV-Vis spectrophotometric analysis (reference value: 30.7 +/- 0.3 degC).
Assay [21] in a line: Induction of DNA cleavage in 5'-FAM-DNA1(U)/DNA2(C) duplex DNA (unknown origin) assessed as formation of beta elimination production DNA4 at 10 uM measured for 5 hrs by fluorescence based PAGE analysis. Put shortly:
as §1

A short description of assay [22]: Binding affinity to A-C-C/T-G-G duplex DNA (unknown origin) assessed as change in melting temperature at 10 uM by UV-Vis spectrophotometric analysis (reference value: 54.8 +/- 0.0 degC).
A short description of assay [23]: Induction of DNA cleavage in 5'-FAM-DNA1(U)/DNA2(C) duplex DNA (unknown origin) assessed as formation of DNA8 at 10 uM by fluorescence based PAGE analysis. Put shortly: as §1
Assay [24] can be described thus: Photo-activated binding affinity to C-F-A/G-C-T duplex DNA (unknown origin) at 100 uM measured for 24 hrs by HPLC analysis. Put shortly:
as §2

Assay [25] can be described thus: Induction of DNA cleavage in 5'-FAM-DNA1(U)/DNA2(C) duplex DNA (unknown origin) assessed as formation of beta elimination production DNA4 at 10 uM measured for 30 min by fluorescence based PAGE analysis. Put shortly: as §1
The nature of assay [26]: Photo-activated binding affinity to A-F-C/T-C-G duplex DNA (unknown origin) assessed as induction of photo reaction at 100 uM measured for 3 hrs by HPLC analysis. The procedure, abridged:
as §2

Assay [27] in a line: Photo-activated binding affinity to A-F-A/T-C-T duplex DNA (unknown origin) at 100 uM measured for 24 hrs by HPLC analysis. The procedure, abridged: as §2
Assay [28] is described as follows: Photo-activated binding affinity to A-F-C/T-A-G duplex DNA (unknown origin) at 100 uM measured for 24 hrs by HPLC analysis. The procedure, abridged:
as §2

Assay [29] can be described thus: Induction of DNA cleavage in 5'-FAM-DNA1(U)/DNA2(C) duplex DNA (unknown origin) assessed as formation of delta elimination production DNA7 at 10 uM by fluorescence based PAGE analysis. The procedure, abridged:
as §1

Assay [30] is described as follows: Photo-activated binding affinity to A-F-C/T-G-G duplex DNA (unknown origin) at 100 uM measured for 24 hrs by HPLC analysis. The procedure, abridged: as §2
Assay [31] can be described thus: Photo-activated binding affinity to A-F-C/T-T-G duplex DNA (unknown origin) at 100 uM measured for 24 hrs by HPLC analysis. Put shortly:
as §2

The source made the active and inactive calls. No cut-off for these calls is given here.

Regarding `NCCCNCCCNCCCn1cnc2c(=O)[nH]c(N)nc21`, in [1], the outcome was inactive.
One may read the ΔTm as the change in melting temperature against a reference sample. Consider `NCCCNCCCNCCCCCn1cnc2c(=S)[nH]c(N)nc21`, for which the ΔTm worked out at 0.6 °C in [2]; 2.8 °C in assay [3]; 3.1 °C in [6]; 3.8 °C in assay [10]; 0.9 °C in [11]; 3.3 °C in [12]. The thermal shift (ΔTm) in assay [13] worked out at 0.6 °C; in assay [16], 0.6 °C; in assay [18], 0.7 °C; in assay [19], 4.1 °C; in assay [20], 4.2 °C; in [22], 1 °C. For the same compound, the result in assay [4], in assay [5], in assay [7], in assay [8], in assay [9] and in [14] was Active. Moreover, the outcome in [15], in assay [17], in assay [21] and in assay [23] was Active.
Regarding `NCCCNCCCNCCCn1cnc2c(=S)[nH]c(N)nc21`, the result in assay [24], in assay [27], in assay [28], in [30] and in [31] was inactive. The result in assay [25], in assay [26], in assay [4], in assay [5], in [7] and in assay [8] was Active. Moreover, the result in assay [9], in assay [14], in assay [15], in [1], in assay [29] and in [17] was Active. Moreover, the outcome in assay [21] was Active. The shift in melting temperature (ΔTm) worked out at 0.5 °C in [2]; 2.3 °C in [3]; 1.2 °C in assay [6]; 1.6 °C in [10]; 0.4 °C in assay [11]; 1.8 °C in assay [12]. Moreover, the ΔTm in assay [13] was 0.7 °C; in assay [16] it was 0.7 °C; in [18], 0.2 °C; in [19], 3.5 °C; in [20], 5.4 °C; in [22], 0.5 °C.
